Experimental data published in ChEMBL document CHEMBL1132961 (J Med Chem, 2000).

Assays:
[1] = Concentration which elicits cytotoxicity in 50% of uninfected human lymphocyte derived CEM cells; assay type: cell-based, CCRF-CEM; details: uninfected CCRF-CEM cells, read-out: TC50 (the source's name)
Outline: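 Cytotoxicity measured in uninfected human lymphocyte-derived CEM cells by XTT protocol.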

[2] = target: T1, Human immunodeficiency virus type 1 protease (Human immunodeficiency virus 1, UniProt Q72874); experiment: Tested for binding affinity against HIV protease
[3] = system: Human immunodeficiency virus 1; experiment: Effective concentration at which 50% of the HIV-IIIB-infected human lymphocyte-derived CEM cells protected from HIV-1 infection; details: Human immunodeficiency virus 1, CCRF-CEM
[4] = target: T1, Human immunodeficiency virus type 1 protease; experiment: Activity of potent nonpeptidic inhibitor against protease
Outline: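 Incubated with 40 µM His-Lys-Ala-Arg-Val-Leu-(p-NO₂-Phe)-Glu-Ala-Nle-Ser-NH₂ in 1.0% DMSO, pH 6.2 MES buffer (DTT, NaCl, EDTA, PEG 8000) for 60 min at 37 °C, then TFA quench. Substrate and product separated by reverse-phase HPLC, read at 220 nm. % control = conversion with inhibitor / conversion without × 100; IC50 derived.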

SMILES | CC50 [1] | Ki [2] | EC50 [3] | IC50 [4]
Cc1cc(SC2=C(O)OC(CCc3ccccc3)(C(C)C)CC2=O)c(C(C)(C)C)cc1O (centres undefined) | 66 µM | 0.0011 µM | 1.8 µM | –
Cc1cc(SC2=C(O)OC(CCc3ccc(O)cc3)(C(C)C)CC2=O)c(C(C)(C)C)cc1NS(=O)(=O)c1ccc(C(F)(F)F)cc1 (centres undefined) | 66 µM | – | 1.1 µM | 0.0183 µM
Cc1cc(SC2=C(O)OC(CCc3ccccc3)(C(C)C)CC2=O)c(C(C)(C)C)cc1OS(=O)(=O)c1cccnc1 (centres undefined) | 65 µM | – | 4.6 µM | 0.014 µM
CCNS(=O)(=O)Oc1cc(C(C)(C)C)c(SC2=C(O)OC(CCc3ccc(O)cc3)(C(C)C)CC2=O)cc1C (centres undefined) | > 100 µM | – | 1 µM | –
Cc1cc(SC2=C(O)O[C@@](CCc3ccccc3)(C(C)C)CC2=O)c(C(C)(C)C)cc1NS(=O)(=O)c1ccc(C(F)(F)F)cn1 | 66 µM | 0.0064 µM | 5.9 µM | –
Cc1cc(SC2=C(O)OC(CCc3ccccc3)(C(C)C)CC2=O)c(C(C)(C)C)cc1NS(=O)(=O)Cn1ccnc1 (centres undefined) | > 100 µM | – | 4.2 µM | 0.0019 µM
Cc1cc(SC2=C(O)OC(CCc3ccc(O)cc3)(C(C)C)CC2=O)c(C(C)(C)C)cc1OS(=O)(=O)c1ccccn1 (centres undefined) | 84 µM | – | 0.7 µM | 0.005 µM
Cc1cc(SC2=C(O)OC(C)(CCc3ccc(O)cc3)CC2=O)c(C(C)(C)C)cc1NS(C)(=O)=O (centres undefined) | > 100 µM | – | 19 µM | 0.0097 µM
Cc1cc(SC2=C(O)OC(C)(CCc3ccc(O)cc3)CC2=O)c(C(C)(C)C)cc1NS(=O)(=O)c1ccc(C(F)(F)F)cc1 (centres undefined) | 79 µM | – | 3.5 µM | 0.0123 µM
Cc1cc(SC2=C(O)OC(CCc3ccccc3)(C(C)C)CC2=O)c(C(C)(C)C)cc1NS(C)(=O)=O (centres undefined) | > 100 µM | 0.00083 µM | 1.6 µM | –
Cc1cc(SC2=C(O)OC(CCc3ccccc3)(C(C)C)CC2=O)c(C(C)(C)C)cc1NS(=O)(=O)c1cccnc1 (centres undefined) | 76 µM | – | 1.6 µM | 0.0035 µM
Cc1cc(SC2=C(O)OC(CCc3ccc(O)cc3)(C(C)C)CC2=O)c(C(C)(C)C)cc1OS(=O)(=O)c1ccc(F)cc1 (centres undefined) | 66 µM | – | 0.8 µM | 0.0096 µM
Cc1cc(SC2=C(O)OC(CCc3ccc(O)cc3)(C3CCCCC3)CC2=O)c(C(C)(C)C)cc1OS(=O)(=O)c1ccccc1 (centres undefined) | 59 µM | – | > 59 µM | 0.131 µM
CCNS(=O)(=O)Nc1cc(C(C)(C)C)c(SC2=C(O)OC(CCc3ccc(O)cc3)(C(C)C)CC2=O)cc1C (centres undefined) | > 100 µM | – | 3.3 µM | 0.0017 µM
Cc1cc(SC2=C(O)OC(C)(CCc3ccc(O)cc3)CC2=O)c(C(C)(C)C)cc1NS(=O)(=O)c1ccc(C#N)cc1 (centres undefined) | > 100 µM | – | 5 µM | 0.0021 µM
Cc1cc(SC2=C(O)OC(CCc3ccc(O)cc3)(C(C)C)CC2=O)c(C(C)(C)C)cc1NS(=O)(=O)c1cccnc1 (centres undefined) | > 100 µM | – | 5.8 µM | 0.0026 µM
Cc1cc(SC2=C(O)OC(CCc3ccc(O)cc3)(C(C)C)CC2=O)c(C(C)(C)C)cc1NS(=O)(=O)c1cccs1 (centres undefined) | > 100 µM | – | 1.8 µM | 0.0087 µM
Cc1cc(SC2=C(O)O[C@](CCc3ccc(O)cc3)(C(C)C)CC2=O)c(C(C)(C)C)cc1NS(=O)(=O)c1ccc(C(F)(F)F)cn1 | 66 µM | 0.00039 µM | 1.8 µM | –
CCNS(=O)(=O)Nc1cc(C(C)(C)C)c(SC2=C(O)OC(CCc3ccccc3)(C(C)C)CC2=O)cc1C (centres undefined) | 77 µM | – | 1.2 µM | 0.0033 µM
CC(=O)Nc1ccc(S(=O)(=O)Nc2cc(C(C)(C)C)c(SC3=C(O)OC(C)(CCc4ccc(O)cc4)CC3=O)cc2C)cc1 (centres undefined) | > 100 µM | – | 55 µM | –
Cc1cc(SC2=C(O)OC(C)(CCc3ccc(O)cc3)CC2=O)c(C(C)(C)C)cc1OS(=O)(=O)c1ccccc1 (centres undefined) | 82 µM | – | 12 µM | 0.0098 µM
Cc1cc(SC2=C(O)OC(CCc3ccc(O)cc3)(C(C)C)CC2=O)c(C(C)(C)C)cc1NS(C)(=O)=O (centres undefined) | > 100 µM | – | 5.3 µM | 0.004 µM
CCNS(=O)(=O)Oc1cc(C(C)(C)C)c(SC2=C(O)OC(CCc3ccc(N)cc3)(C(C)C)CC2=O)cc1C (centres undefined) | 83 µM | – | 0.7 µM | –
Cc1cc(SC2=C(O)OC(C)(CCc3ccc(O)cc3)CC2=O)c(C(C)(C)C)cc1NS(=O)(=O)c1ccc(-c2cccs2)cc1 (centres undefined) | > 100 µM | – | 5.6 µM | 0.0063 µM
Cc1cc(SC2=C(O)OC(CCc3ccc(O)cc3)(C(C)C)CC2=O)c(C(C)(C)C)cc1NS(=O)(=O)c1ccc(Cl)cc1 (centres undefined) | 66 µM | – | 1.6 µM | 0.0053 µM
Cc1cc(SC2=C(O)O[C@@](CCc3ccc(O)cc3)(C(C)C)CC2=O)c(C(C)(C)C)cc1NS(=O)(=O)c1ccc(C(F)(F)F)cn1 | 66 µM | 0.00954 µM | 18 µM | –

SMILES | CC50 [1] | Ki [2] | EC50 [3] | IC50 [4]
Cc1cc(SC2=C(O)OC(CCc3ccc(N)cc3)(C(C)C)CC2=O)c(C(C)(C)C)cc1OS(=O)(=O)N(C)C (centres undefined) | 64 µM | – | 0.8 µM | –
Cc1cc(SC2=C(O)OC(C)(CCc3ccc(O)cc3)CC2=O)c(C(C)(C)C)cc1NS(=O)(=O)c1ccc(Cl)cc1 (centres undefined) | 71 µM | – | 3.9 µM | 0.0035 µM
Cc1cc(SC2=C(O)OC(CCc3ccccc3)(C(C)C)CC2=O)c(C(C)(C)C)cc1OS(=O)(=O)c1ccc(C#N)cc1 (centres undefined) | 25 µM | 0.0007 µM | 1.1 µM | –
Cc1cc(SC2=C(O)OC(CCc3ccc(O)cc3)(C3CCCC3)CC2=O)c(C(C)(C)C)cc1NS(=O)(=O)c1ccccc1 (centres undefined) | 67 µM | – | 2.5 µM | 0.0086 µM
Cc1cc(SC2=C(O)OC(C)(CCc3ccc(O)cc3)CC2=O)c(C(C)(C)C)cc1N (centres undefined) | > 100 µM | – | 3.7 µM | 0.013 µM
Cc1cc(SC2=C(O)OC(CCc3ccc(O)cc3)(C(C)C)CC2=O)c(C(C)(C)C)cc1OS(=O)(=O)c1ccccc1 (centres undefined) | 66 µM | – | 1.6 µM | 0.0104 µM
Cc1cc(SC2=C(O)OC(CCc3ccccc3)(C(C)C)CC2=O)c(C(C)(C)C)cc1N (centres undefined) | 69 µM | – | 1.9 µM | 0.0036 µM
Cc1cc(SC2=C(O)OC(C)(CCc3ccc(O)cc3)CC2=O)c(C(C)(C)C)cc1NS(=O)(=O)Cn1ccnc1 (centres undefined) | > 100 µM | – | 58 µM | 0.0019 µM
Cc1cc(SC2=C(O)OC(CCc3ccc(O)cc3)(C3CCCCC3)CC2=O)c(C(C)(C)C)cc1OS(=O)(=O)c1ccc(F)cc1 (centres undefined) | 66 µM | – | 9.5 µM | 0.029 µM
Cc1cc(SC2=C(O)OC(CCc3ccc(O)cc3)(C(C)C)CC2=O)c(C(C)(C)C)cc1NS(=O)(=O)c1ccc(F)cc1 (centres undefined) | 66 µM | – | 1.8 µM | 0.0041 µM
Cc1cc(SC2=C(O)OC(CCc3ccc(N)cc3)(C(C)C)CC2=O)c(C(C)(C)C)cc1OS(=O)(=O)c1ccc(C#N)cc1 (centres undefined) | 53 µM | – | 0.4 µM | 0.0013 µM
Cc1cc(SC2=C(O)OC(CCc3ccc(O)cc3)(C3CCCCC3)CC2=O)c(C(C)(C)C)cc1OS(=O)(=O)c1ccc(C#N)cc1 (centres undefined) | 29 µM | – | 2.6 µM | 0.021 µM
Cc1cc(SC2=C(O)OC(CCc3ccc(O)cc3)(C(C)C)CC2=O)c(C(C)(C)C)cc1NS(=O)(=O)c1cccc(C#N)c1 (centres undefined) | > 100 µM | 0.00021 µM | 5.3 µM | –
Cc1cc(SC2=C(O)OC(CCc3ccc(O)cc3)(C(C)C)CC2=O)c(C(C)(C)C)cc1OS(=O)(=O)N(C)C (centres undefined) | 70 µM | – | – | –
Cc1cc(SC2=C(O)OC(C)(CCc3ccc(O)cc3)CC2=O)c(C(C)(C)C)cc1NS(=O)(=O)c1ccc(F)cc1 (centres undefined) | 93 µM | – | 5.6 µM | 0.0037 µM
Cc1cc(SC2=C(O)OC(CCc3ccccc3)(C(C)C)CC2=O)c(C(C)(C)C)cc1OS(=O)(=O)Cn1ccnc1 (centres undefined) | 66 µM | – | 1.1 µM | 0.003 µM
Cc1cc(SC2=C(O)OC(C)(CCc3ccc(O)cc3)CC2=O)c(C(C)(C)C)cc1OS(=O)(=O)c1ccc(F)cc1 (centres undefined) | 100 µM | – | 6.3 µM | 0.0169 µM
Cc1cc(SC2=C(O)OC(C)(CCc3ccc(O)cc3)CC2=O)c(C(C)(C)C)cc1NS(=O)(=O)c1ccccc1 (centres undefined) | > 100 µM | – | 5.2 µM | 0.0015 µM
Cc1cc(SC2=C(O)OC(CCc3ccccc3)(C(C)C)CC2=O)c(C(C)(C)C)cc1NS(=O)(=O)c1cccs1 (centres undefined) | 61 µM | – | 2.1 µM | 0.0036 µM
Cc1cc(SC2=C(O)OC(CCc3ccc(N)cc3)(C(C)C)CC2=O)c(C(C)(C)C)cc1OS(=O)(=O)c1cccnc1 (centres undefined) | 66 µM | – | 2.2 µM | 0.0041 µM
Cc1cc(SC2=C(O)OC(CCc3ccc(O)cc3)(C(C)C)CC2=O)c(C(C)(C)C)cc1N (centres undefined) | 92 µM | – | 1 µM | –
Cc1cc(SC2=C(O)OC(CCc3ccc(O)cc3)(C(C)C)CC2=O)c(C(C)(C)C)cc1NS(=O)(=O)c1ccccn1 (centres undefined) | > 100 µM | – | 4.1 µM | 0.0026 µM
Cc1cc(SC2=C(O)OC(CCc3ccc(O)cc3)(C3CC3)CC2=O)c(C(C)(C)C)cc1NS(=O)(=O)c1ccccc1 (centres undefined) | 76 µM | – | 2.4 µM | 0.0036 µM
Cc1cc(SC2=C(O)OC(CCc3ccccc3)(C(C)C)CC2=O)c(C(C)(C)C)cc1OS(=O)(=O)c1ccccn1 (centres undefined) | 65 µM | – | 1.4 µM | 0.0067 µM
Cc1cc(SC2=C(O)OC(CCc3ccc(O)cc3)(C(C)C)CC2=O)c(C(C)(C)C)cc1NS(=O)(=O)N(C)C (centres undefined) | > 100 µM | – | 1.7 µM | 0.0036 µM
Cc1cc(SC2=C(O)OC(CCc3ccc(N)cc3)(C(C)C)CC2=O)c(C(C)(C)C)cc1OS(=O)(=O)c1cccs1 (centres undefined) | 66 µM | – | 6 µM | 0.0185 µM
